# Screens deposited in PubChem by several laboratories.
# TMEM16A inh: blocks the mouse calcium-activated chloride channel TMEM16A. Q8BHY3. HEK293 TMEM16A/YFP iodide influx fluorescence, ionomycin. normalized B-score (activity score, 25-100; higher = stronger inhibition) at 10 µM. hit rate 1.2% among 310,000. AID 588511;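 active = ratio plate-corrected score three or more library SD toward inhibition, starting fluorescence score within five deviations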;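 also: score derived from kinetic fluorescence span divided by baseline fluorescence per well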
# SR-BI HDL uptake: mouse SR-BI HDL lipid transfer inhibition | ldlA[mSR-BI] CHO cells, DiI-HDL uptake fluorescence, 3 h | inhibition, % at 12.5 µM | hit rate 0.96% among 320,000;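 active = mean replicate inhibition of at least 70% and a set share of replicates each scoring 70 or more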;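 also: 0% = median of neutral control wells and 100% = median of positive control wells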
# Target sequence (Q61009 whole entry, looked up): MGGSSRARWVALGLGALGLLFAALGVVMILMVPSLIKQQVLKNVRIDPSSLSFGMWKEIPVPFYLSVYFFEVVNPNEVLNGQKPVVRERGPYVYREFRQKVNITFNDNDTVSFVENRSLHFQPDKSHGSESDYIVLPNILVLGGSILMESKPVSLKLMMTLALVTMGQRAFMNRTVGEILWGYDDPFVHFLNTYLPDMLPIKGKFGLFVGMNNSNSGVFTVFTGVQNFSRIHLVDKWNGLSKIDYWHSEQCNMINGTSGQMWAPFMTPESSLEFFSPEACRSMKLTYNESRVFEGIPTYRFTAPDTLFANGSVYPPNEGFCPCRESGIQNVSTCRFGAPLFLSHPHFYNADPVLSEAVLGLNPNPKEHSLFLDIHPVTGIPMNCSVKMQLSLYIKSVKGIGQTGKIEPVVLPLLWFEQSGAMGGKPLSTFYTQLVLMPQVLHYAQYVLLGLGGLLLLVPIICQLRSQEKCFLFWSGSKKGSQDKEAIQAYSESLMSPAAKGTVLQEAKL
# Kir21 inh: blocks the mouse Kir2.1 inward-rectifier potassium channel | HEK293-Kir2.1, FluxOR thallium flux fluorescence; hits give low values | B-score at 10 µM | hit rate 0.85% among 310,000;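 active = fluorescence ratio B-score at or below minus 3 SD of library scores, with starting-brightness B-score within 2 SD, cut at about -4.2 in these data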;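 also: channel flux triggered by added potassium and thallium sulfate stimulus; B-score of peak minus minimum fluorescence over baseline after thallium stimulus; more negative B-score means stronger Kir2.1 block with less thallium influx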
# FID counter: fluorescent intercalator displacement, NS3 helicase counter-screen. DNA fluorescent intercalator displacement, fluorescence. inhibition, % at 7.9 µM. hit rate 0.17% among 290,000. AID 1845; in the data active = inhibition above about 37%;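 also: 0% = vehicle and 100% = reference compound; higher means more ethidium bromide displaced from hairpin DNA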
# TMEM16A act: activates or potentiates the mouse TMEM16A chloride channel. Q8BHY3. HEK293 TMEM16A/YFP-H148Q/I152L, iodide quench fluorescence; hits give low values. B-score at 10 µM. hit rate 0.3% among 340,000;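 active = fluorescence-ratio B-score plate-corrected deviation score at least 3 library SD below zero, with starting fluorescence score within 5 deviations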;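 also: channel opened by trigger with iodide after compound preincubation; score built on the fluorescence ratio of max minus min over baseline; more negative score means more quench and so TMEM16A activation or potentiation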
# SR-BI uptake up: activators of SR-BI mediated HDL lipid uptake; CHO ldlA[mSR-BI] cells, DiI-HDL uptake fluorescence, 3 h; 100 = double the neutral-control signal; activation, % at 12.5 µM; hit rate 0.096% among 320,000;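 active = mean replicate activation of at least 60% and every replicate at or above 60%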;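 also: 0% = median plate neutral-control signal and 100% = twice that signal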
#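 material = CHO ldlA[mSR-BI] cells | medium = Ham's F12 with 0.5% BSA, HEPES 25 mM, pH 7.4 | reagent = fluorescent DiI-HDL, 10 µg/mL final | compound dosing = single-point compound dose | incubation = 3 h, 37 °C | measured by = bottom-read fluorescence, 550/595 nm | measure = HDL uptake via cellular fluorescence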
# TMEM16A reconf: reconfirmed blocker of mouse TMEM16A calcium-activated chloride channel; shares compounds with TMEM16A inh; hit rate 39% among 2,300; HEK293 TMEM16A/YFP-H148Q, iodide quench fluorescence; ionomycin added to raise cell calcium; inhibition, % at 10 µM; AID 652189;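 active = mean duplicate percent inhibition, scaled so buffer wells are 0 and the reference blocker 100, over three buffer SD above buffer mean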
# HEK293 Ca mobil: calcium mobilization counter-screen hit for TMEM16A inhibitor series; hit rate 2% among 2,300; TMEM16A/YFP HEK293, Fluo4 calcium mobilization; calcium response (% of ionomycin), % at 10 µM; shares compounds with TMEM16A inh; AID 652231;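 active = duplicate-averaged calcium signal over 20% of the ionomycin maximum, relative to buffer baseline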;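 also: each well's signal is peak minus trough fluorescence divided by its pre-addition baseline; 0% = buffer wells and 100% = ionomycin wells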
# YFP-HEK293 quench: parental YFP-HEK293 iodide quench counter-screen activity; 2,300 tested, under 10 active; YFP ratio F(max-min)/F0 at 10 µM; shares compounds with TMEM16A inh; ionomycin;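 active = yellow fluorescent protein signal ratio exceeding the buffer control mean by over 5 SD of those controls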;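 also: ratio is mean of duplicate wells from kinetic YFP trace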
# ClC-1 inh: rat ClC-1 inhibition, TMEM16A specificity screen; shares compounds with TMEM16A inh; CHO ClC-1-YFP, iodide influx fluorescence quench; iodide control reads 0, buffer control 100; ratio percent, % at 10 µM; 2,300 tested, under 10 active; AID 652236;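 active = duplicate-mean ratio percent above the mean of iodide-only control wells, which defines zero, plus 5 of their SD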;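 also: higher percent means stronger block of ClC-1 iodide influx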
# * hit, by the source's call; i = inactive; ? = inconclusive; . = no result shown. A selection: hits, their analogues and other compounds. The true share with any hit is near 3%.
SMILES,TMEM16A inh,SR-BI HDL uptake,Kir21 inh,FID counter,TMEM16A act,SR-BI uptake up,TMEM16A reconf,HEK293 Ca mobil,YFP-HEK293 quench,ClC-1 inh
C/C(=N\OC(=O)NC1CCCCC1)c1sc(-c2ccccc2)nc1C,25*,53.8,0.37,-24.0,i,-53.8,25.0%*,i,-1.15,-9.5
O=C(Nc1ccc(OC(F)(F)F)cc1)N1CCN(c2ccnc3cc(Cl)ccc23)CC1,100*,53.0,0.23,-2.4,i,-53.0,i,i,-1.08,-22.5
CCOc1ccc(NC(=O)CCCN2C(=O)C(c3ccccc3)Oc3cccnc32)cc1 (stereo unspecified),i,14.9,0.39,-45.1,i,-14.9,.,.,.,.
Nc1c(NC=O)c(=O)n(Cc2ccccc2)c(=O)n1Cc1ccccc1,i,-16.3,0.44,.,i,16.3,.,.,.,.
CN1CCN(S(=O)(=O)c2cccc(C(=O)N(C)Cc3cccs3)c2)CC1,.,-17.0,.,.,i,17.0,.,.,.,.
CCOc1cc(C(=O)OCC(=O)Nc2ccc(F)cc2Cl)ccc1OCC(=O)N1CCOCC1,.,24.0,.,.,i,-24.0,.,.,.,.
CCOC(=O)C1CCN(C(=O)c2ccc(OCC(=O)Nc3cccc(C(F)(F)F)c3)c(OC)c2)CC1,25*,?,0.26,.,i,-70.5,28.5%*,i,-1.1,-19.0
CCN1C[C@@H]2[C@@H]3C(=O)N(C)C(=O)[C@@H]3[C@](CC)(C(=O)OC)N2C1=NCc1ccccc1,.,53.7,.,.,.,-53.7,.,.,.,.
CCN(CCn1cccn1)C(=O)CCc1nnc(C2CCCCC2)o1,i,.,-0.01,-15.9,i,.,.,.,.,.
O=C(NCc1cccnc1)c1nc(-c2ccc(C(F)(F)F)cc2)no1,i,-21.6,2,-10.1,i,21.6,.,.,.,.
CC(C)Oc1ccc(S(=O)(=O)N2CCOCC2)cc1NC(=O)Cc1cccs1,i,-1.4,0.99,.,i,1.4,.,.,.,.
Cc1csc(SCC(=O)Nc2nc(-c3ccccc3)cs2)n1,100*,-2.1,0.82,-12.9,i,2.1,i,i,-1.03,-5.0
Cc1ccc(NC(=O)c2ccc(-n3cccn3)c([N+](=O)[O-])c2)cc1,i,30.2,0.24,4.7,i,-30.2,.,.,.,.
CCN(CC)c1ccc(NC(=O)CCCCCN2C(=O)c3ccccc3C2=O)cc1,25*,14.0,-0.16,-8.0,i,-14.0,i,i,-0.896,-6.5
COc1ccccc1C(=O)NC(CCSC)C(=O)NCc1ccccn1 (stereo unspecified),i,14.2,0.68,.,i,-14.2,.,.,.,.
Cc1noc(C)c1COc1cccc(C(=O)NCCc2c[nH]c3ccccc23)c1,25*,61.6,-3.51,-23.0,i,-61.6,i,i,-1.14,-3.0
CCOc1ccc(Nc2nc(NCCN3CCOCC3)nc(OC)n2)cc1,100*,-14.7,0.41,-0.1,i,14.7,i,i,-0.942,-9.5
O=C1NC(=O)C2(CCCCCCC2)N1,.,.,.,.,i,.,.,.,.,.
Cc1ccc(S(=O)(=O)N2CCN(C(=O)COC(=O)c3ccc(O)cc3)CC2)c(C)c1,i,19.0,-0.32,.,i,-19.0,.,.,.,.
Cc1cccc(C(=O)Nc2sc(-c3ccccc3)cc2C(=O)O)c1,25*,-25.4,-1.23,22.1,i,25.4,i,i,-0.85,-0.5
COc1cc(OC)cc(C(=O)Nc2ncn[nH]2)c1,.,-26.4,.,.,i,26.4,.,.,.,.
CON/C=C(\C=Nc1ccc(C(F)(F)F)cc1)c1ncc(C(F)(F)F)cc1Cl,i,39.6,-3.17,-8.8,i,-39.6,.,.,.,.
CO/N=C/C(c1ncc(C(F)(F)F)cc1Cl)S(=O)(=O)c1ccccc1 (stereo unspecified),i,-8.7,-0.19,-20.8,i,8.7,.,.,.,.
